The list is not random: actives were taken first. Their share in the collection is about 6.6%.
BAP1 block = inhibitors of human BAP1 deubiquitinase | recombinant BAP1, Ub-AMC hydrolysis fluorescence kinetic; stronger effect = lower value | Q92560 | calls only at 20 µM | 72,000 compounds, 0.48% hits;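 active = activity remaining at or below 50% of control, provided the compound also passes the data quality filters; inactive = the rest, including low values that fail the filters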;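 also: 100% = DMSO wells rate and 0% = substrate alone blank rate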
HEK293 NFkB inh = lowers PMA/ionomycin-induced NF-kB signal in HEK293 cells | HEK-293 NF-kB luciferase reporter, luminescence | inhibition, % at 3 µM | 62,000 compounds, 0.21% hits;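 active = inhibition above the mean of all tested compounds plus 3 SD, cut at about 40% in these data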;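 also: 0% = stimulated DMSO wells and 100% = 10 µM reference inhibitor 5653914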
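Timing: 1 h pretreatment, 16 h stimulation, 37 °C; system: HEK-293 cells with stable firefly luciferase reporter driven by four HIV NF-kB elements; doses: 3 µM once, 0.30% DMSO; measured by: luciferase luminescence; control set: DMSO and 10 µM reference inhibitor; repeats: single test; reagent: PMA plus ionomycin mix as NF-kB-activating stimulus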
M1 agonist = agonists of M1 muscarinic receptor. CHO-M1 cells, Fluo-4 calcium fluorescence, agonist mode; stronger effect = higher value. B-score at 10 µM. 64,000 compounds, 3% hits. AID 626;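 active = fluorescence rise, raw or as B-score row- and column-corrected plate score, outside the 99.7% band of its plate's samples, either direction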
M1 antag = blocks the rat M1 muscarinic receptor response to acetylcholine; P08482; CHO-M1 cells, Fluo-4 calcium, ACh EC80 antagonist mode; stronger effect = lower value; B-score at 10 µM; 64,000 compounds, 3.4% hits; AID 628;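 active = calcium fluorescence response, raw or row-and-column corrected B-score, differing from the plate sample mean either way at a set confidence level, mostly lower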
Her2 expr inh = lowers expression of human Her2 kinase; P04626; SKBR-3 HER2 protein level, AlphaScreen, 18-24 h; stronger effect = lower value; HER2 level % of control, % at 10 µM; 65,000 compounds, 0.69% hits;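 active = HER2 level under 5% of the carrier-only control; inconclusive = no clear call, values can overlap the other calls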;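 also: 100% = DMSO carrier and 0% = 500 nM PU-H71 HSP90 inhibitor; lower value means stronger loss of Her2 protein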
JNK3 inh = JNK3 (human) kinase inhibition | P53779 | purified JNK3 kinase activity, HTS | inhibition, % at 8 µM | 60,000 compounds, 0.61% hits; in the data active = inhibition above about 17%;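 also: 0% = DMSO and 100% = reference inhibitor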
M1 ag confirm = rat M1 muscarinic agonism, confirmation; shares compounds with M1 agonist; CHO-M1 cells, Fluo-4 calcium fluorescence, agonist mode; actives lie on both sides; fluorescence change (max-min) at 10 µM; 1,700 compounds, 19% hits; AID 1488;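 active = fluorescence change differs from the solvent-only DMSO control mean at a set confidence level in both duplicate runs; inconclusive = differs from solvent-only control mean in just one of two runs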;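 also: an EC20 dose of acetylcholine follows compound addition during the same imaging run; raw fluorescence intensity difference in instrument units with no normalization to controls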
M4 agonist ctr = counter-screen for M1 agonists: activity at rat M4 receptor | shares compounds with M1 agonist | 1,700 compounds, 9% hits | fluorescence change (max-min) at 10 µM | CHO M4/Gqi5 cells, Fluo-4 calcium fluorescence, agonist mode; actives lie on both sides | AID 1741;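 active = fluorescence change differing from the plate's solvent-only control wells at 99.7% confidence in both duplicates, whether higher or lower; inconclusive = differs from solvent controls in only one of two duplicates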
* hit, by the source's call; i = inactive; u = inconclusive; x = not tested or not shown.

SMILES	BAP1 block	HEK293 NFkB inh	M1 agonist	M1 antag	Her2 expr inh	JNK3 inh	M1 ag confirm	M4 agonist ctr
CC(C)(CC(=O)N1CCN(c2ccc(Cl)cc2)CC1)CC1=NS(=O)(=O)c2ccccc2N1	i	17.4	11.3*	-3.21*	95.6	-2.4	u	-46
CCOC(=O)c1sc(NC(=O)c2ccc(Br)cc2)nc1-c1ccccc1	i	x	x	x	x	x	x	x
O=C1C2=C(Nc3ccccc3SC2c2ccco2)c2ccccc21 (configuration not stated)	i	17.2	active	0.14	81.7	8.2	u	-65.1
COc1ccc(OC(C)C(=O)N2CCN(c3ccccn3)CC2)cc1 (configuration not stated)	i	4.4	-0.428	0.0823	70.5	-6.6	x	x
Cc1ccccc1Nc1nc(N)nc(CSc2nc3ccccc3c(=O)n2CCCO)n1	i	19.6	4.08*	0.155	82.2	4.7	u	-48.8
CCOc1ccc(Nc2ncnc3c2cnn3-c2ccccc2)cc1	i	15.2	3.17*	-0.0401	84.5	-3.4	-18.6	u
O=C(CCS(=O)(=O)c1ccc(Br)cc1)N1CCN(c2ccccc2F)CC1	i	18.6	0.0217	-0.0365	107.9	-3.0	x	x
COc1ccc(-c2csc(N(CCCN3CCOCC3)C(=O)c3ccco3)n2)cc1	i	3.9	8.81*	-1.13	107.0	2.0	-1.49	-38.9
O=C(c1ncc[nH]1)c1ccco1	i	11.6	3.55*	0.127	91.2	3.2	-12	-18.2
CCN(CC)S(=O)(=O)c1ccc(C(=O)N2CCN=C2SC)cc1	i	2.3	15.6*	0.136	118.9	-2.2	u	-47.4
Cc1nnc(N2C(=O)c3oc4ccccc4c(=O)c3C2c2ccco2)s1 (configuration not stated)	i	3.3	3.03*	-0.255	110.9	-7.5	u	-44.3
CCc1c(C#N)c(N)nc(SC)c1C#N	i	x	x	x	x	x	x	x
CCCCN(C)Cc1c(O)ccc2c(-c3ccccc3)cc(=O)oc12	i	9.8	8.16*	-3.83*	101.4	6.6	-2.73	-20.9
CCOC(=O)c1c(NC(=O)c2noc3c2CCCC3)sc(C)c1C	i	13.6	-0.0615	-0.472	93.6	-8.6	x	x
O=C(CSc1nc(-c2ccco2)cc(C(F)(F)F)n1)NCCCn1ccnc1	i	13.8	10.3*	-0.927	90.7	-0.2	3.41	-1.98
CCc1ccccc1N1CCN(S(=O)(=O)c2ccc(F)c(C)c2)CC1	x	-10.9	3.01	-0.791	94.8	1.4	x	x
N#C/C(=C\c1ccc(O)c(O)c1)S(=O)(=O)c1ccccc1	x	7.6	22*	0.516	170.7	4.0	33.4	14.8
COCCCNC(=O)C(C#N)c1nc2ccccc2nc1N1CCCC1 (configuration not stated)	i	x	340*	-1.74	112.1	2.3	230*	749*
CCN1CCc2c(C#N)c(N3CCCCC3)nc(NCc3ccccc3)c2C1	i	x	-2.54	-0.462	73.8	-2.2	x	x
COc1ccc(-n2c(Cc3cc(=O)[nH]c(=O)[nH]3)nnc2SCC(=O)N2CCCC2)cc1	i	11.7	3.52*	0.155	97.2	3.1	-8.33	-18.2
CCCCCn1c(CCNC(=O)c2cccs2)nc2ccccc21	x	17.7	10.9*	0.388	77.9	x	-30*	-79.1
CCOc1ccc2nc(N3CCCC(C(=O)N4CCN(CC)CC4)C3)sc2c1 (configuration not stated)	i	-8.1	0.31	-0.397	104.3	-6.4	x	x
COc1cc(CSc2nnnn2-c2ccc(C)cc2)cc(OC)c1OC	i	44.3*	5.8*	-2.5*	46.4	1.1	3.54	u
CCCn1c(=S)[nH]c2cc(C(=O)N3CCCC(C(=O)OCC)C3)ccc2c1=O (configuration not stated)	i	12.9	3.25*	-1.83	98.3	x	-16	u
COc1ccccc1-c1nc(C(N)=O)c2[nH]c(=O)n(-c3cccc(C)c3)c2n1	x	7.3	0.516	0.717	100.8	5.7	x	x
SMILES	BAP1 block	HEK293 NFkB inh	M1 agonist	M1 antag	Her2 expr inh	JNK3 inh	M1 ag confirm	M4 agonist ctr
Cc1ccc(-c2cn3nc(C)c(C)nc3n2)cc1	i	18.7	10.9*	0.401	106.9	-0.5	103*	83.1
CCN(CC#CC(O)(c1ccccc1)C1CCCC1)C(C)C (configuration not stated)	i	x	x	x	x	x	x	x
CN1/C(=N\O)c2cccc3cccc1c23	i	5.9	6.9*	-0.5	117.1	-1.7	42	-2.88
Nc1nnc(SCc2cccc(C(F)(F)F)c2)s1	i	0.5	1.63*	0.97	x	3.9	-11.1	u
CCc1[nH]nc2c1C1(CCN(C(=O)c3ccccc3)CC1)C(C#N)=C(N)O2	i	-2.4	0.392	0.288	87.5	6.4	x	x
CCc1c2ccc(C)n2cc[n+]1CC(C)=O	i	x	x	x	x	x	x	x
C=CCn1c(SCC(=O)c2ccc(OC)cc2)nnc1C(C)NC(=O)c1cccs1 (configuration not stated)	i	8.9	-2.82*	0.715	134.5	-0.6	u	-52.3
CC(C)NC(=O)c1cnc(N2CCN(c3ccccn3)CC2)c2ccccc12	i	16.5	5.84*	0.0946	63.7	-1.4	-18.4	-28.6
CC(=O)Nc1ccccc1OCC(=O)c1cc(C)n(Cc2cccs2)c1C	i	54.6*	3.11*	-2.4	69.2	1.0	22.3	-32.9
O=C(O)C1C(C(=O)Nc2cccc(Cl)c2)C2C=CC1C21CC1 (configuration not stated)	i	x	x	x	x	x	x	x
CN1c2cccc3cccc(c23)N(C)C1(C)C	x	16.6	0.0687	-0.0926	83.2	-22.8	x	x
CC(=O)[C@@H]1[C@@H]2C(=O)N(c3ccc(F)c(Cl)c3)C(=O)[C@@H]2C2c3ccccc3C=CN21 (some centres not stated)	x	6.1	0.726	0.505	194.4	-1.5	x	x
CCOc1ccc(C2=[N+]([O-])C(C)(C)N(O)C2(C)C)cc1	i	10.5	3.63*	2.67*	92.3	1.6	-20.1	u
COc1ccc(CCNS(=O)(=O)c2cccs2)cc1OC	i	x	x	x	x	x	x	x
CC1CCC(C(C)C)C(OP(N)(=O)OC2CC(C)CCC2C(C)C)C1 (configuration not stated)	i	x	x	x	x	x	x	x
O=C1CCCc2c1cc(C(=O)NC1CCSC1=O)c(=O)n2-c1ccccc1 (configuration not stated)	x	9.0	0.315	-0.74	118.6	x	x	x
Cc1ccccc1-n1c(SC/C(O)=C(\C#N)c2nc3ccccc3[nH]2)nnc1-c1ccncc1	x	8.0	3.88*	-0.0468	111.4	x	4.59	-4.58
CCOc1ccc(Nc2ncnc3c2cnn3Cc2ccccc2)cc1	i	x	x	x	x	x	x	x
